Assay outcomes deposited in PubChem by SRMLSC.
The entries come from a sample that favours hits as a whole.
PostGolgi yeast = phenotypic screen on post-Golgi transport, primary screen; inhibition, % at 10 µM; post-Golgi transport phenotypic cell assay; 98,000 tested, 0.9% active;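 also: yeast cells grown in 1536-well plates; yeast grown about 18 h at 30C before absorbance read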
Yeast growth inh = growth inhibitors of yeast BB579 in restrictive medium, primary screen, yeast lifespan-shortening project, S. cerevisiae | OD615, 48 h | inhibition, % at 10 µM | 140,000 tested, 0.51% active | AID 804, 2007;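 active = inhibition above a set limit, 3 SD over the mean compound inhibition, cut at about 44% in these data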
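Material: Saccharomyces cerevisiae DeaD strain BB579, replicative lifespan model yeast; buffer or medium: CSMM-D restrictive synthetic medium containing dextrose (glucose); compound: 10 µM single dose, DMSO 0.25%; timing: 48 h compound exposure at 30 °C after 4 h preincubation; signal: turbidity as optical density at 615 nm; benchmarks: positive control amphotericin B 10 µg/mL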
Yeast lifespan up = compounds extending yeast replicative lifespan, primary screen, S. cerevisiae, OD615; 130,000 tested, 0.68% active; S. cerevisiae growth with nicotinamide; deaD strain in restrictive glucose medium; inhibition of the nicotinamide effect, % at 10 µM;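 active = inhibition above a set limit, placed 3 SD over the median of all compounds, cut at about 26% in these data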
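Assay system: DeaD-strain S. cerevisiae. Medium: CSMM-D glucose medium, restrictive. Reagent: nicotinamide, 1.5 mM, co-present with compound. Compound: 10 µM single point, 0.25% DMSO. Schedule: culture preincubation 4 h, compound exposure 48 h, both 30 °C. Detection: absorbance at 615 nm.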
PostGolgi ctrl = growth inhibition of yeast control strain, primary screen, counter-screen for post-Golgi transport modulator project | AID 738, 2007 | efflux-deficient yeast background strain, growth absorbance A615, 16 h | inhibition, % at 10 µM | 98,000 tested, 5% active
Hits are given with their value; i = inactive; nt = no result shown. Rule as the data show it, unless noted: active = inhibition above about 30%; inactive = the rest.

SMILES | PostGolgi yeast | Yeast growth inh | Yeast lifespan up | PostGolgi ctrl
Cc1ccc(Nc2cc(C)nc3nnnn23)cc1 | i | i | i | i
N#Cc1ccc(-n2nccc2-c2cnc3n(c2=O)CCS3)cc1 | i | i | i | i
CCOC(=O)Cc1csc(NC(=O)c2cccs2)n1 | i | i | i | i
N=c1c(C(=O)NCc2ccco2)cc2c(=O)n3ccccc3nc2n1Cc1ccc(Cl)cc1 | i | i | i | 35
Oc1ccc(Cl)cc1CNc1ccc(Br)cn1 | i | i | i | 48
COc1ccc(-c2cc(C(=O)N3CC4(C)CC3CC(C)(C)C4)no2)cc1OC (centres undefined) | i | i | i | i
COn1c(SC2CCCCC2)nc2ccccc2c1=O | i | i | 46 | i
CC(C)n1nc(C(=O)Oc2cccc(Cl)c2Cl)c2ccccc2c1=O | nt | i | 34.7 | nt
CCCCn1c(Nc2ccccc2)nc2ccccc21 | i | i | i | i
COc1cccc(-n2c(CN3CCN(c4ccccc4)CC3)nc3ccc([N+](=O)[O-])cc3c2=O)c1 | nt | i | i | nt
O=C(CCN1C(=O)c2ccccc2C1=O)Nc1ccc(S(=O)(=O)N2CCOCC2)cc1 | i | i | i | i
COc1ccc(-c2cc(C(=O)N/N=C/c3ccc(OC)c(COCC(F)(F)C(F)F)c3)c3ccccc3n2)c(OC)c1 | i | i | i | i
CCOc1ccc(-n2nc3c(=O)n(CCN4CCCCC4)nc(C)c3c2C)cc1 | nt | i | i | nt
CCOc1ccc(C(=O)C(CN2CCOCC2)c2ccccc2)cc1 (centres undefined) | nt | i | 49 | nt
CNC(=O)c1ccc(OCc2ccccc2)c(OC)c1 | i | i | i | i
COCCn1c(C23CC4CC(CC(C4)C2)C3)n[nH]c1=S | i | i | i | 32
CC(C)CN1CN(Cc2ccco2)CNC1=S | nt | i | i | nt
CC(C)N(Cc1nc(-c2ccc(Cl)cc2)no1)C(=O)CCC1CCCC1 | i | i | i | 35.2
Fc1cccc(CO/N=C/c2c(-c3ccccc3)nc3ccc(Cl)cn23)c1 | i | i | i | i
Cc1ccc2[nH]c(O)c(N=NC(=O)C(C)n3cnc4ccccc4c3=O)c2c1 (centres undefined) | nt | i | i | nt
O=C(c1cc(Cl)ccc1Cl)N1CCOCC1 | i | i | i | i
N#C/C(=C\c1ccc(Sc2nc3ccccc3[nH]2)o1)c1ccccc1 | i | i | i | 54
Cc1ccc2cc(C#N)c(NCc3ccco3)nc2c1 | i | i | i | i
COc1ccc(COc2ccccc2C(=O)NCc2ccccc2)cc1F | nt | i | i | nt
CCCCCOC(=O)C1C(c2ccccc2)C(C(=O)O)C1c1ccccc1 (centres undefined) | nt | i | 32.1 | nt
SMILES | PostGolgi yeast | Yeast growth inh | Yeast lifespan up | PostGolgi ctrl
COc1cccc(C(=O)Nc2ccc(N3CCN(Cc4ccccc4)CC3)cc2)c1 | i | i | i | i
Cc1noc(C)c1C(=O)OCC(=O)NCCC1=CCCCC1 | i | i | i | i
COc1ccc(-c2cc(C(F)(F)F)nc(S(C)(=O)=O)n2)cc1 | 68.3 | i | 85.1 | 61.6
O=C(c1ccc(Cl)nc1)N1CCc2ccccc2C1 | i | i | i | i
O=C(Nc1ccccc1)c1cccc(S(=O)(=O)Oc2ccc([N+](=O)[O-])cc2)c1 | nt | i | i | nt
Cc1ccc(C(=O)Nc2nc3ccccc3n2CCN2CCCC2)cc1 | i | i | i | i
O=C(Nc1ccc2cn[nH]c2c1)c1ccc(Cl)c(S(=O)(=O)N2CCOCC2)c1 | nt | i | i | nt
Cn1c(=O)n(CCCOc2ccc(Br)cc2)c2ccccc21 | i | i | i | 39
COc1ccc(CNC(=O)C(=O)NCC2OCCN2S(=O)(=O)c2cccs2)cc1 (centres undefined) | nt | i | i | nt
COc1ccc(Cn2c(-c3ccc(C)cc3)c[n+]3ccccc23)cc1 | nt | i | i | nt
Cc1onc(-c2ccccc2)c1C(=O)Nc1cccc(OC(C)C)c1 | i | i | i | 33
COC(=O)c1cc(OC)c(OC)cc1NC(=S)N1CCN(c2ccccc2)CC1 | i | i | i | i
Cn1c(C(=O)N2CCN(c3nc4ccccc4s3)CC2)cc2sccc21 | i | i | i | 45
COc1ccccc1C(=O)NNC(=S)NC(=O)c1ccco1 | nt | 82 | i | nt
O=C1OC(c2cccc([N+](=O)[O-])c2)C2(CCCC2)C(=O)C12CCCCC2 (centres undefined) | nt | i | i | nt
CCOc1ccc(NS(=O)(=O)c2ccc3[nH]cc(C(=O)NCC4CCCO4)c(=O)c3c2)cc1 (centres undefined) | i | i | i | i
CCOC(=O)c1ccc(N=Cc2nc(-c3ccccc3)oc2OC(C)=O)cc1 | i | i | i | i
Cn1c(=O)n(CCCOc2ccc(Cl)cc2)c2ccccc21 | i | i | i | 49
CCN1C(=O)CC(c2ccco2)Sc2ccccc21 (centres undefined) | i | i | i | i
O=[N+]([O-])c1ccccc1-c1ccc(/C=N/n2cnnc2)o1 | i | i | i | i
CC1CCCCN1CCNC(=O)Cn1nc(-c2ccccc2)ccc1=O (centres undefined) | 39 | i | i | i
O=[N+]([O-])c1ccc(NC(=S)NCCc2ccc(Cl)cc2)cc1 | 106 | i | i | 92
CCOc1ccc(OCC(=O)c2c(O)c3ccccc3oc2=O)cc1 | i | i | 44 | i
CN1CCN(c2oc(-c3ccco3)nc2S(=O)(=O)c2ccccc2)CC1 | i | i | i | i
CCN(C1CCCCC1)S(=O)(=O)c1ccc(OC)c(C)c1 | i | i | i | 35
SMILES | PostGolgi yeast | Yeast growth inh | Yeast lifespan up | PostGolgi ctrl
CC(C)(C)c1cc(NCCCn2ccnc2)n2ncc(-c3ccc(Cl)cc3)c2n1 | 58 | 86 | i | 93
COC1=C(c2ccccc2)C(=O)c2ccccc2C1=O | nt | 68 | i | nt
COC(=O)c1sccc1NC(=O)c1ccc(OC)cc1 | i | i | i | 31.1
Cc1ccc(NCc2ccccc2OCc2ccccc2F)cc1 | i | i | i | i
O=C(NC1CCN(C(=O)N2c3ccccc3Sc3ccccc32)CC1)c1ccccc1Cl | i | i | i | 43
O=C1COc2cccnc2N1 | i | i | i | 38.2
O=C(NCCN1CCCC1)C1(S(=O)(=O)c2ccc(Cl)cc2)CC1 | i | i | i | 37.9
N#CC(c1nc2ccccc2nc1N1CCCC1)S(=O)(=O)c1ccccc1 (centres undefined) | i | i | i | 31
O=C(CCCOc1ccccc1)NC1CCCc2ccccc21 (centres undefined) | nt | i | i | nt
O=C(OCn1ncc(Cl)c(Cl)c1=O)c1ccccc1Cl | 79.3 | 66.4 | i | i
O=[N+]([O-])c1cccc(-c2ccc(/C=N/NC(=S)Nc3ccccc3)o2)c1 | i | i | i | 48.2
Cc1[nH]c(=O)[nH]c(=O)c1CSc1nnc([C@@H](NC(=O)OC(C)(C)C)C(C)C)o1 | i | i | i | i
COc1ccc(Cn2c(SCc3ccccc3C)nc3cc(OC)c(OC)cc3c2=N)cc1 | i | i | i | 67
CCOC(=O)c1sc(NC(=O)CN(CC)CC)c(C(=O)OCC)c1C | i | i | 28.0 | i
O=S1(=O)CC(O)C(Nc2ccccc2)C1 (centres undefined) | i | i | i | i
